This is an account of results in publication PMC10884804 (Food Chemistry: X, 2024).

The subject of series [1] is Pseudomonas. Nature of the series: MIC by two-fold serial dilution. The series is classed as cell-based. To be noted: for MIC: two-fold serial dilution, at least three repeats.
Series [2] can be described thus: Circular dichroism secondary structure. The class given is physicochemical. Conditions: aqueous solution, 190–270 nm. In short, it runs like this: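 The test compound was dissolved in sterile PBS and in 2.5 % SDS buffer (a membrane-mimetic hydrophobic environment), then filtered through 0.22 µm. Spectra were scanned at 190-270 nm with 1 nm bandwidth and 0.5 s interval in a 0.1 cm cuvette. Ellipticity (mdeg) was converted to molar residue ellipticity using residue number, peptide concentration and path length.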
A general note: Circular dichroism is the unequal absorption of left and right circularly polarised light.

The nature of series [3]: Self-assembly morphology by TEM. The class given is physicochemical. Conditions: aqueous solution, 1 mM.
Series [4] deals with Shewanella. Nature of the series: MIC by two-fold serial dilution. To be noted: for MIC: two-fold serial dilution, at least three repeats. The class given is cell-based.
Series [5] deals with Pseudomonas. Nature of the series: Ultrastructural observation of treated bacteria. To be noted: cells treated with peptide. The series is classed as cell-based.
The subject of series [6] is Pseudomonas. Nature of the series: Cell membrane permeability, PI/FDA flow cytometry. The class given is cell-based. Conditions: peptide at MIC, 37℃, 1 h, sum of Q1 and Q2. (In flow cytometry, cells or beads pass a laser one at a time.)
In series [7] the test system is Shewanella. The series is described as follows: Cell wall permeability. The series is classed as cell-based. Conditions: peptide at MIC, 37℃, 4 h. In short, it runs like this:
(§1)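 Bacteria from a national culture collection were incubated with the test compound at the MIC (the control received an equal volume of sterile water) at 37°C for 4 h. Samples were centrifuged at 4°C and 5000 x g for 10 min, and alkaline phosphatase (AKP) was measured in the supernatant. Each experiment was done at least three times, reported as mean ± SD.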

In series [8] the test system is Shewanella. The series is described as follows: Cell membrane permeability, PI/FDA flow cytometry. The class given is cell-based. To be noted: peptide at MIC, 37℃, 1 h; for bacteria distributed in Q1 and Q2 regions (disturbed membranes): Shewanella, sum of Q1 and Q2.
Series [9] has as its system Pseudomonas. The series is described as follows: Cell wall permeability. To be noted: peptide at MIC, 37℃, 4 h. The series is classed as cell-based. The method, boiled down:
as §1

Ends that are not written are not given here. * marks the point of attachment. Dodecyl = CCCCCCCCCCCC*; Octyl = CCCCCCCC*

For orientation: MIC means the lowest concentration that inhibits growth of the organism. Read a high MIC as weaker potency.

As to APATPAAPALLPLWLL [AP-16], the “antibacterial activity (in words)” value is recorded as “no significant antibacterial activity” with Pseudomonas [1] (bacterial survival rate, S.2) and “no significant antibacterial activity” with Shewanella [4] (bacterial survival rate, S.2). In series [2], the secondary structure entry was “randomly curled structure”. In [3], the self-assembly morphology entry is given as “did not exhibit an evident self-assembly morphology”.

AKATKAAKALLKLWLL [AL-16]: the MIC against Pseudomonas [1] was found to be 16 µM; against Shewanella [4] it was 128 µM.

Regarding “C8-AL-16: AL-16 with alkyl chain (C8) attached to the N-terminus (Octyl-AKATKAAKALLKLWLL)”, the MIC against Pseudomonas [1] and in the series on Shewanella [4] was 4 µM throughout. For the same substance, the “morphological changes of bacterial cells (TEM)” value in the series on Pseudomonas [5] is “disrupted by lysis, and the contents leaked, resulting in serious damage”. Moreover, the “bacteria distributed in Q1 and Q2 regions (disturbed membranes)” value in the series with Pseudomonas [6] and in the series with Shewanella [8] was over 98% each time. Moreover, in [2], the secondary structure entry was “β-folded structure”. Besides, the “cell wall permeability (AKP leakage)” value in the series on Shewanella [7] and in the series on Pseudomonas [9] was “significantly enhanced” throughout. The self-assembly morphology result in series [3] is “nanospheres in the form of micelles”. Besides, the “bacteria in Q1 region (PI-positive, FDA-negative)” value in the series on Shewanella [8] (Shewanella (Fig. 4D), flow cytometry) is 38.80%.

For the substance “C12-AL-16: AL-16 with alkyl chain (C12) attached to the N-terminus (Dodecyl-AKATKAAKALLKLWLL)”, the minimum inhibitory concentration (MIC) in the series with Pseudomonas [1] and in the series on Shewanella [4] was 4 µM throughout. In addition, the “morphological changes of bacterial cells (TEM)” value in the series on Pseudomonas [5] is on record as “bacterial contents were lost; however, the basic membrane structure was maintained”. In addition, the “bacteria distributed in Q1 and Q2 regions (disturbed membranes)” value with Pseudomonas [6] and in the series with Shewanella [8] was over 98% each time. For the same substance, the secondary structure entry in [2] is on record as “α-helix”. Moreover, in series [3], the self-assembly morphology result is listed as “nanospheres in the form of micelles”.
